This is an account of results in ChEMBL document CHEMBL3393025, “Discovery of dual leucine zipper kinase (DLK, MAP3K12) inhibitors with activity in neurodegeneration models” (J Med Chem, 2015).

The term Papp A→B denotes how fast a substance crosses the layer from the apical side. In general, IC50 refers to the concentration that gives 50% inhibition. A word on the inhibition: it is how much of the control response was suppressed. The term half-life denotes the time in which the quantity being followed falls by half. For orientation: bioavailability means dose-corrected exposure relative to a reference, in per cent.

In one data set the test system is MDR1. Put plainly: Apparent permeability from apical to basolateral side in MDCK cells expressing human MDR1 at 5 uM after 60 to 180 mins by LC-MS/MS analysis. The class given is ADME, cell-based, Canis lupus familiaris. The conditions noted are these: dog.
Data set [1] concerns the target T1, Dual specificity mitogen-activated protein kinase kinase 4 (Homo sapiens, UniProt P45985).
T1 sequence (P45985 whole entry): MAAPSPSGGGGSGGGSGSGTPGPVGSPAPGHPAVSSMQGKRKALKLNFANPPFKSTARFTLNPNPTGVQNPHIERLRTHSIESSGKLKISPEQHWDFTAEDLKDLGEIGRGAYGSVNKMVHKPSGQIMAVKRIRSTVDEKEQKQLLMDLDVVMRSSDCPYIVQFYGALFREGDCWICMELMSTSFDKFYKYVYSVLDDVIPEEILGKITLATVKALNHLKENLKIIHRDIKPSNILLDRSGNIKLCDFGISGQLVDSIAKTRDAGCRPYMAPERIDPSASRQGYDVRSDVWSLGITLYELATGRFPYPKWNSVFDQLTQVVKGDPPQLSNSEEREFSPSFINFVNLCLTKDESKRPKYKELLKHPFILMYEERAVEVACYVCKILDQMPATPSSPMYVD
As to the kind of experiment: Inhibition of MKK4 (unknown origin).

Data set [2] addresses Mitogen-activated protein kinase 9 (Homo sapiens, UniProt P45984). Put plainly: Inhibition of JNK2 (unknown origin).
The target of data set [3] is Mitogen-activated protein kinase 10 (Homo sapiens, UniProt P53779). Put plainly: Inhibition of JNK3 (unknown origin).
Chain of Mitogen-activated protein kinase 10 (P53779 whole entry): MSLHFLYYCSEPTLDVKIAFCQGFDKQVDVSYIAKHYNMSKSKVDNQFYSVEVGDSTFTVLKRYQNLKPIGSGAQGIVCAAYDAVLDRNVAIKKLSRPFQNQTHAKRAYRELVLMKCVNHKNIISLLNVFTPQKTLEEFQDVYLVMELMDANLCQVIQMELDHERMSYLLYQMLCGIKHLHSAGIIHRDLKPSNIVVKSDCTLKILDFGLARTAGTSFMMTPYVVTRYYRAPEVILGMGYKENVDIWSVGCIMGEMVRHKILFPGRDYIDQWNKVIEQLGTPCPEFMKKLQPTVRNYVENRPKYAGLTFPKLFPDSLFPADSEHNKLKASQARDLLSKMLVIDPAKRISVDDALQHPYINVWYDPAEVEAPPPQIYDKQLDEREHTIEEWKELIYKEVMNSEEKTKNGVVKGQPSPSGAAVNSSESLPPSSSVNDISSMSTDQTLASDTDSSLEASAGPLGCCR
The target of data set [4] is Mitogen-activated protein kinase kinase kinase 10 (Homo sapiens, UniProt Q02779). As to the kind of experiment: Inhibition of MLK2 (unknown origin).
Chain of Mitogen-activated protein kinase kinase kinase 10 (Q02779 whole entry): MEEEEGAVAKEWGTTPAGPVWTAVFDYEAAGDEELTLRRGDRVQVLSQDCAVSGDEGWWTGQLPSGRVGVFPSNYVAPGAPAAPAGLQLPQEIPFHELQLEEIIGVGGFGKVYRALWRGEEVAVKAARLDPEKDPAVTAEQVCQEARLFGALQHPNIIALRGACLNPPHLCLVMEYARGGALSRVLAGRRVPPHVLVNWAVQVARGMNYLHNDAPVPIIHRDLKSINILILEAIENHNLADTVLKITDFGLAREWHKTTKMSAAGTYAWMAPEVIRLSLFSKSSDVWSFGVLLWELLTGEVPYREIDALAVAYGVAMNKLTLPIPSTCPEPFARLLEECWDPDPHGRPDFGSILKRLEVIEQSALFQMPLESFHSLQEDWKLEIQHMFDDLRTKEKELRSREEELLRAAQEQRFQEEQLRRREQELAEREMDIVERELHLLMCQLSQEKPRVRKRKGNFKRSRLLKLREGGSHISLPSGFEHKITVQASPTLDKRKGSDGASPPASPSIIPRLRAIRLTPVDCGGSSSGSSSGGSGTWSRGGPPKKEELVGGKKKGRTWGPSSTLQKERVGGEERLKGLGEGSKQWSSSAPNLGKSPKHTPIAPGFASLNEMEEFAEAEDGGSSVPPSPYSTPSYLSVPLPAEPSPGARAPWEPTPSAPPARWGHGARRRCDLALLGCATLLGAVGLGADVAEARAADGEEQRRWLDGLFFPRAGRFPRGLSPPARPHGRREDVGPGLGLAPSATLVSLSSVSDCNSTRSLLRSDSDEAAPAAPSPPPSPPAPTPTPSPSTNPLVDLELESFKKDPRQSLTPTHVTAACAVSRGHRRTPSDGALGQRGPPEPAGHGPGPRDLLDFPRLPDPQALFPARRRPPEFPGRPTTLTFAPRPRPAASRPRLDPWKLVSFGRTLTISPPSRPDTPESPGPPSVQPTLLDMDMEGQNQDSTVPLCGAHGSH
For data set [5], the target named is Mitogen-activated protein kinase kinase kinase 11 (Homo sapiens, UniProt Q16584). As to the kind of experiment: Inhibition of MLK3 (unknown origin).
Chain of Mitogen-activated protein kinase kinase kinase 11 (Q16584 whole entry): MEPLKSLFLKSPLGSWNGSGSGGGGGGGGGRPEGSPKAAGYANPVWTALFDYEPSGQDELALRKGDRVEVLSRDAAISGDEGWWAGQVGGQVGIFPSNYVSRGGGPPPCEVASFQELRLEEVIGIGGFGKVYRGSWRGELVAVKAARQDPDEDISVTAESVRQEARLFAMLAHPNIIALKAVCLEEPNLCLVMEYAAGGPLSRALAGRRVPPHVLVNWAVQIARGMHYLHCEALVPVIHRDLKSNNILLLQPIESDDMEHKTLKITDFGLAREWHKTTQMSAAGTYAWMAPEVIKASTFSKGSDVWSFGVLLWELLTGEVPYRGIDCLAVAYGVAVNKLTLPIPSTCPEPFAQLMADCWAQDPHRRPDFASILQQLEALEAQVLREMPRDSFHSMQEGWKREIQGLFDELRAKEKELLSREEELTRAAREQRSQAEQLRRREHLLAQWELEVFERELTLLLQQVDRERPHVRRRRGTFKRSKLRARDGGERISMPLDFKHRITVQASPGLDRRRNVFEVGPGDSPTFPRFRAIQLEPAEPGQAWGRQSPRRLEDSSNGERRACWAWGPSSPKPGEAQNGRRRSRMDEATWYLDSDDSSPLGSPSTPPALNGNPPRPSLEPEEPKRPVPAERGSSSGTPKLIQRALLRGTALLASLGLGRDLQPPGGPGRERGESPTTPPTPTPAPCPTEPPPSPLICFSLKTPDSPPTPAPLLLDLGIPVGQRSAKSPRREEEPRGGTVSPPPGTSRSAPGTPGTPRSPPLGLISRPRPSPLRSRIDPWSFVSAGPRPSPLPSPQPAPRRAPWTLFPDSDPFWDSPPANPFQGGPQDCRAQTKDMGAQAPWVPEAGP
Data set [6] concerns the target Tyrosine-protein kinase Lck (Homo sapiens) (UniProt P06239). As to the kind of experiment: Inhibition of LCK (unknown origin) at 0.1 uM. The procedure, abridged: (§1)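 Kinase selectivity panel of 298 kinases, test compound at 0.1 μM, percent inhibition reported.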
For data set [7], the target named is Proto-oncogene tyrosine-protein kinase Src (Homo sapiens) (UniProt P12931). As to the kind of experiment: Inhibition of Src (unknown origin) at 0.1 uM. In outline: as §1
Chain of Proto-oncogene tyrosine-protein kinase Src (Homo sapiens) (P12931 2-536 limits assumed): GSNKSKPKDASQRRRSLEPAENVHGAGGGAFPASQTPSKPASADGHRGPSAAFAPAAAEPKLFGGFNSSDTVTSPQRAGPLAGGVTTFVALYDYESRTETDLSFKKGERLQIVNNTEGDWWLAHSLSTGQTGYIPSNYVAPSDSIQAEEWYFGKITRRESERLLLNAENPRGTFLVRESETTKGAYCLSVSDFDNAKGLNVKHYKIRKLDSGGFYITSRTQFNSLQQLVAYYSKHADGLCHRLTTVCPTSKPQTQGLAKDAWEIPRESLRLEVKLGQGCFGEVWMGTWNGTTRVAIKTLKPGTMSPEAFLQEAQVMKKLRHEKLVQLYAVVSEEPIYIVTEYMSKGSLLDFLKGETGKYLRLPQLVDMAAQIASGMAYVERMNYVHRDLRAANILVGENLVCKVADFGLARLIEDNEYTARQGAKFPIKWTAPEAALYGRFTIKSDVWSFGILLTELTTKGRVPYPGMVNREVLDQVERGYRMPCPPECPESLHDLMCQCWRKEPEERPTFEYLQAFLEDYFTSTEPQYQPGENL
Data set [8] addresses Tyrosine-protein kinase SYK (Homo sapiens) (UniProt P43405). As to the kind of experiment: Inhibition of Syk (unknown origin) at 0.1 uM. In outline: as §1
The subject of data set [9] is T2, Receptor-type tyrosine-protein kinase FLT3 (Homo sapiens), P36888 [D835Y].
T2 sequence (whole entry): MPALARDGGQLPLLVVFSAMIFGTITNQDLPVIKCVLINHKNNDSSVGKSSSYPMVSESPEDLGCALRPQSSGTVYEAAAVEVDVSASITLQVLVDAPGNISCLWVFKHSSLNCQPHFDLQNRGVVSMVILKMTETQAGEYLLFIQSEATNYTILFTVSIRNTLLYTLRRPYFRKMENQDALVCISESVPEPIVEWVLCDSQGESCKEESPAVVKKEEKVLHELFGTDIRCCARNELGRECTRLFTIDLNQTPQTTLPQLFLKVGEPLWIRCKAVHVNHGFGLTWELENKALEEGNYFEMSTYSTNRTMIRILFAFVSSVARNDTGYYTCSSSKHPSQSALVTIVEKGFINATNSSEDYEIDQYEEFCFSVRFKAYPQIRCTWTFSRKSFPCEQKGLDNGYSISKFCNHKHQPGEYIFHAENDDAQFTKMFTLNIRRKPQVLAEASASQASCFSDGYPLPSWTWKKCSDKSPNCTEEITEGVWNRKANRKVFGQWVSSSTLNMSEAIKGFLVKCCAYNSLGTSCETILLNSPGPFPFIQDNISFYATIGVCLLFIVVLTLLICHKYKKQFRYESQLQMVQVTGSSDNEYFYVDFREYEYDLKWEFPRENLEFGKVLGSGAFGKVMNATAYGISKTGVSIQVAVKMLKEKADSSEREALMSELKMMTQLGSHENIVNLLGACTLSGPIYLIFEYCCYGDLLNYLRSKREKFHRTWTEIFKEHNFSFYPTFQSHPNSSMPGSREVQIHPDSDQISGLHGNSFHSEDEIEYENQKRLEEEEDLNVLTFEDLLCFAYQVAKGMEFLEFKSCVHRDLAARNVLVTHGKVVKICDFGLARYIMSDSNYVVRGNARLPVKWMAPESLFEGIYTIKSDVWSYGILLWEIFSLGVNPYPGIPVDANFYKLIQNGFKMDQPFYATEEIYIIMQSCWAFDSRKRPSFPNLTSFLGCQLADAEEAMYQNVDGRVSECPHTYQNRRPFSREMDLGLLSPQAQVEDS
As to the kind of experiment: Inhibition of Flt3 D835Y mutant (unknown origin) at 0.1 uM. The procedure, abridged: as §1

Data set [10] in a line: Plasma clearance in dog at 1 mg/kg, iv and 5 mg/kg, po. It counts as ADME, organism-based, Canis lupus familiaris. In outline:
(§2)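 Single-compound PK. Intravenous dose 1 mg/kg given as a 60% PEG solution. Oral dose 5 mg/kg given as an aqueous suspension in 1% methylcellulose. Plasma clearance, steady-state volume of distribution, half-life and oral bioavailability were determined from these doses.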

Data set [11] can be described thus: Volume of distribution at steady state in rat at 1 mg/kg, iv and 5 mg/kg, po. As to conditions: in vivo, read-out: Vdss. The class given is ADME, organism-based. In outline: as §2
A short description of data set [12]: Volume of distribution at steady state in cynomolgus monkey at 1 mg/kg, iv and 5 mg/kg, po. It counts as ADME, organism-based, Macaca fascicularis. The conditions noted are these: in vivo, read-out: Vdss. The procedure, abridged:
as §2

The nature of data set [13]: Half life in rat at 1 mg/kg, iv and 5 mg/kg, po. The conditions noted are these: in vivo. The class given is ADME, organism-based. The procedure, abridged: as §2
Data set [14] is described as follows: Half life in dog at 1 mg/kg, iv and 5 mg/kg, po. The conditions noted are these: in vivo. The class given is ADME, organism-based, Canis lupus familiaris. In outline: as §2
The nature of data set [15]: Half life in cynomolgus monkey at 1 mg/kg, iv and 5 mg/kg, po. The class given is ADME, organism-based, Macaca fascicularis. The conditions noted are these: in vivo. In outline:
as §2

A short description of data set [16]: Oral bioavailability in rat at 5 mg/kg. The class given is ADME, organism-based. As to conditions: in vivo. The procedure, abridged: as §2
In data set [17] the test system is Mus musculus. As to the kind of experiment: Neuroprotective activity against po dosed C57Bl/6 mouse optic nerve crush model assessed as reduction of phosphorylated c-Jun level in retina administered 30 mins prior to nerve crush injury measured after 6 hrs by MSD ELISA. It counts as functional, organism-based. In outline:
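C57Bl/6 mice dosed orally at two dose levels (MCT suspension) or vehicle, 30 min before optic nerve crush. Retinal p-c-Jun measured 6 h post-injury by MSD ELISA, expressed relative to uncrushed vehicle controls. N = 5 vehicle, 6 per treated group. Mean ± SEM.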

Data set [18] deals with Mus musculus. Put plainly: Neuroprotective activity against C57Bl/6 mouse Parkinson's disease model assessed as reduction of MPTP-induced increase in phosphorylated c-Jun level in substantia nigra at 37.5 to 75 mg/kg, po administered 30 mins prior to MPTP challenge followed by 2nd dosing after 12 and 24 hrs measured 1 hr post last dose by ELISA relative to vehicle-treated control. It counts as functional, organism-based. For orientation: An ELISA detects its analyte on a solid surface through an enzyme-linked reagent.

Calls of active or inactive are those of the source. The calls are words filed in the database; no cut-off is given here.

Chain of Tyrosine-protein kinase Lck (Homo sapiens) (P06239 2-509 limits assumed): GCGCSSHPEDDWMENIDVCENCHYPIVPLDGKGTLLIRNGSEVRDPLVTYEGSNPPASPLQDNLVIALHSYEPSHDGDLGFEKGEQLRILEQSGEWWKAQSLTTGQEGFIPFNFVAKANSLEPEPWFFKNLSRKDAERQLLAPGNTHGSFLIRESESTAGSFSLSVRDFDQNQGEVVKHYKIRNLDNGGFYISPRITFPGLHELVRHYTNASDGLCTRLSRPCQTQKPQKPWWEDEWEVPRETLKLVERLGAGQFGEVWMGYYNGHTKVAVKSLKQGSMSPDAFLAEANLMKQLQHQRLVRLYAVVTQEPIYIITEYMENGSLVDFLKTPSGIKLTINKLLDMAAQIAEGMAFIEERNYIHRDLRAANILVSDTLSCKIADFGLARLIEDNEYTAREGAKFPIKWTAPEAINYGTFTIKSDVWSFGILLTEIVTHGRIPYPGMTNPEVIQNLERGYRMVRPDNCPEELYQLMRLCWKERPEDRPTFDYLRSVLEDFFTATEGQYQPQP
Chain of Mitogen-activated protein kinase 9 (P45984 whole entry): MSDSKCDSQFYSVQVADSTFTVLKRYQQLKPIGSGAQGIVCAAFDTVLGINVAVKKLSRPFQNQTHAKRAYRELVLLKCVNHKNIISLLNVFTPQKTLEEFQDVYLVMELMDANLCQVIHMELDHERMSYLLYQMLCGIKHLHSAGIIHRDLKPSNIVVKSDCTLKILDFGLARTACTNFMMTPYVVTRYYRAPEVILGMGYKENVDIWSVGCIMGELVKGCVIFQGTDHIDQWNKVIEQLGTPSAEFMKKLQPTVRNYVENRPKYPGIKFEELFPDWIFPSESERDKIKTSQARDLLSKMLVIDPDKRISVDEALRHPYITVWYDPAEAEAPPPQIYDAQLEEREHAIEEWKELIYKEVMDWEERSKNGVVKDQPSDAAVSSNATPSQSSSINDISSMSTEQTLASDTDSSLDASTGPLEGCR

Turning to `N#Cc1ccnc(Nc2cc(C3CCN(C4COC4)CC3)cc(N3CCC(F)(F)C3)n2)c1`, in the data set on MDR1, the apical-to-basolateral permeability (Papp A→B) at 5 µM came to 6 ×10⁻⁶ cm/s. Besides, the IC50 in data set [1] is over 5000 nM; in data set [2], 514 nM; in data set [3], 364 nM; in [4] it was 767 nM; in [5], 602 nM. For the same molecule, the inhibition in data set [6], in data set [7], in [8] and in [9] was over 80% throughout. Further, the clearance in data set [10] was determined as 41 mL/min/kg. The Vd in data set [11] is 3.7 L/kg; in data set [12], 3.1 L/kg. In addition, the values for the half-life in [13], in data set [14] and in [15] were 1.8 h, 4 h and 2.4 h, respectively. Further, the bioavailability in [16] is 63%. Further, in the data set on Mus musculus [17], the Activity result is “Dose-dependent effect”. Further, the outcome in the data set with Mus musculus [18] was Active.
